Experimental findings from ChEMBL document CHEMBL1129746, “Structure-based design of HIV protease inhibitors: sulfonamide-containing 5,6-dihydro-4-hydroxy-2-pyrones as non-peptidic inhibitors” (J Med Chem, 1996) are described below.

The target in data set [1] is Human immunodeficiency virus type 1 protease (Human immunodeficiency virus 1) (UniProt Q72874). In words: (§1) Tested for inhibition of HIV protease.
Data set [2] concerns the target Human immunodeficiency virus type 1 protease (Human immunodeficiency virus 1, UniProt Q72874, L33I/L63I/Q7K). In words: Compound was tested for inhibition of HIV protease triple mutant (Q7K/L33I/L63I).
A further data set can be described thus: in vivo. The note with it: rat, plasma, iv, 5 mg/kg.
Data set [3] in a line: Totla clearance of compound reported after 5 mg/kg i.v. dose in rat. Format: ADME, organism-based. Also noted: dose 5 mg/kg, route intravenous. The note with it: in vivo, iv, read-out: CLtotal (converted). The procedure, abridged: (§2)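 Rats (n = 3) dosed intravenously at 5 mg/kg in 10% propylene glycol with 22.5% (hydroxypropyl)-β-cyclodextrin (2 mg/g formulation). Blood levels followed over time to derive total clearance and steady-state volume.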

The nature of data set [4]: Oral bioavailability of compound reported after 5 mg/kg i.v. dose in rat. The data set is classed as ADME, organism-based. Particulars: in vivo, 10 mg/kg, in the assay text read “after 10 mg/kg oral dose” for “after 5 mg/kg i.v. dose”. A digest of the protocol: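 Rats given 10 mg/kg orally (n = 9) in 0.01 M sodium hydroxide, pH 10, at 2 mg/g, and 5 mg/kg intravenously (n = 3) in 10% propylene glycol/22.5% hydroxypropyl-β-cyclodextrin. Time-course blood levels compared; F calculated relative to the intravenous dose.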

Another data set concerns the target T1, Cathepsin E (Homo sapiens, UniProt P14091).
T1 sequence (P14091 whole entry): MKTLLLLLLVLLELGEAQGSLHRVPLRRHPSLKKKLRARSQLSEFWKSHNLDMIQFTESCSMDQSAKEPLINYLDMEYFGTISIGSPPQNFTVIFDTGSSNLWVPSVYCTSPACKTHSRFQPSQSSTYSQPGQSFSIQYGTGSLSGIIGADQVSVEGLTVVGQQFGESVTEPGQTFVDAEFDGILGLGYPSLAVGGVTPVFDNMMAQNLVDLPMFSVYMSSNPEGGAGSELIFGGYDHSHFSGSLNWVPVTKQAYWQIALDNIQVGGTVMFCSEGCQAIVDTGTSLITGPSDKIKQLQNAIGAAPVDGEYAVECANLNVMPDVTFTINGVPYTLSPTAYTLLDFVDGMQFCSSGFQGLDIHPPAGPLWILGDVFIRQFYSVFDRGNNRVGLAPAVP
In words: Compound was tested for inhibition human Cathepsin E.

Data set [5] deals with Human immunodeficiency virus type 1 protease (Human immunodeficiency virus 1) (UniProt Q72874). In words: Compound was tested for inhibition of HIV protease in AZT Resistant HIV-1 clinical isolates in primary PBMC. A digest of the protocol:
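A panel of 10 AZT-resistant HIV-1 clinical isolates was grown in primary PBMC using a standardized PBMC drug-susceptibility assay.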

Data set [6] is described as follows: Volume distribution of compound reported after 5 mg/kg i.v. dose in rat. Format: ADME, organism-based. Also noted: dose 5 mg/kg, route intravenous. Particulars: in vivo, iv, read-out: Vss. A digest of the protocol:
as §2

The next data set has as its target Pepsin A (Homo sapiens, UniProt P0DJD9). In words: Inhibition of human pepsin.
The next data set addresses Cathepsin D (Homo sapiens, UniProt P07339). In words: Compound was tested for inhibition human Cathepsin D.
In data set [7] the target is Human immunodeficiency virus type 1 protease (Human immunodeficiency virus 1, UniProt Q72874). Described as §1. The procedure, abridged: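 Ki measured against a tandemly linked (single-chain) HIV protease construct, used because the native dimeric enzyme dissociates at low enzyme concentration.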
Data set [8] deals with Human immunodeficiency virus 1. In words: Tested for antiviral activity in HIV-1 IIIB-infected H9 cells.
In data set [9] the test system is Human immunodeficiency virus type 1 protease (Human immunodeficiency virus 1), Q72874 [Q7K,L33I,L63I].

pIC50, pKi: −log10 of the molar value.

Pepsin A, sequence (P0DJD9 whole entry): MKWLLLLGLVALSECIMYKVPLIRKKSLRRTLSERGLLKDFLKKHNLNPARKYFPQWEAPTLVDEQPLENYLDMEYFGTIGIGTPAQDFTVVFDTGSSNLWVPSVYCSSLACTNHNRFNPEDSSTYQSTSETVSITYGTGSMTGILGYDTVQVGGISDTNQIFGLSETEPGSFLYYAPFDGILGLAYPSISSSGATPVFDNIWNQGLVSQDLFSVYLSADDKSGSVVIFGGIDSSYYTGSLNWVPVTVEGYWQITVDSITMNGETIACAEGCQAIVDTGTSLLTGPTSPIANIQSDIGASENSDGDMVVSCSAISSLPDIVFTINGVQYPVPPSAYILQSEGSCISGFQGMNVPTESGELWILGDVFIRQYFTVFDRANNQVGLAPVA
Cathepsin D, sequence (P07339 65-162 limits assumed): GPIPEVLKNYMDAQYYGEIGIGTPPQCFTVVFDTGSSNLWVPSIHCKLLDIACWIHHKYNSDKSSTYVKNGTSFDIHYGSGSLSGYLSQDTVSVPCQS
Cathepsin D, sequence (P07339 169-412 limits assumed): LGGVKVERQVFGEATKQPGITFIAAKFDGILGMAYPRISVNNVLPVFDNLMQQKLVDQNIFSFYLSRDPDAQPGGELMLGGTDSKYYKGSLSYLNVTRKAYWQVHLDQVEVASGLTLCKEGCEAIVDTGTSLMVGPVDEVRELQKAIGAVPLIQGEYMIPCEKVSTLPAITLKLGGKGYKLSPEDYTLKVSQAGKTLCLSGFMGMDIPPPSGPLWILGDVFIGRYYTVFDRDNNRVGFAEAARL

The term IC90 denotes the concentration at which the effect reaches the 90% level. In data set [1], `CCC[C@]1(CCc2ccccc2)CC(=O)C([C@@H](CC)c2cccc(NS(=O)(=O)c3cn(C)cn3)c2)=C(O)O1` (stereo in doubt; Vd) [listing 1 of 2 here] yielded an IC90 of more than 1000 nM.

What is called pKi is −log10 of the Ki, conventionally taken in molar units. A high value points to a small Ki. The term half-life denotes the time in which the quantity being followed falls by half. A lower half-life goes with rapid decline. Usually bioavailability stands for the share of a dose that reaches the circulation, judged against a reference dose that is usually intravenous. A higher bioavailability goes with much systemic uptake. With `CCC[C@@]1(CCc2ccccc2)CC(O)=C([C@H](CC)c2cccc(NS(=O)(=O)c3ccc(C(F)(F)F)cn3)c2)C(=O)O1`, the pKi in data set [2] was more than 9.00; on Cathepsin E, 5.05; at Pepsin A, 5.70; at Cathepsin D it was 4.82. In “in vivo”, this compound gave a half-life of 5.4 h. Besides, the clearance in data set [3] was 2.83 mL/min/kg. In data set [4], this compound displayed a bioavailability of 30%. The IC90 in data set [5] was found to be 150 nM. For the same compound, the Vd in data set [6] came out at 0.51 L/kg.

`CCC[C@@]1(CCc2ccccc2)CC(=O)C([C@@H](CC)c2cccc(NS(=O)(=O)c3ccc(C(F)(F)F)cn3)c2)=C(O)O1` (stereo in doubt; form 1) [listing 1 of 2 here] showed a pKi in data set [7] of 9.66.

As a reminder, the pIC50 is the negative decadic logarithm of the IC50, by convention in mol/L. In turn, `CCC[C@]1(CCc2ccccc2)CC(=O)C([C@@H](CC)c2cccc(NS(=O)(=O)c3ccc(C#N)cn3)c2)=C(O)O1` had a pIC50 in [8] of less than 6.00. In data set [7], the pKi was 9.92. This compound came in with an IC90 in [1] of more than 1000 nM.

`CCCC1(CCc2ccccc2)CC(=O)C(C(CC)c2cccc(NS(=O)(=O)c3cccc4cccnc34)c2)=C(O)O1` (configuration not stated): the pKi in [7] is 8.52. The IC90 in [1] is 3000 nM.

In turn, `CCC[C@]1(CCc2ccccc2)CC(=O)C([C@@H](CC)c2cccc(NS(=O)(=O)c3cn(C)cn3)c2)=C(O)O1` (stereo in doubt; Vb) [listing 1 of 2 here] yielded a 90% effect concentration (IC90) in data set [1] of 560 nM.

In the case of `CCC[C@]1(CCc2ccccc2)CC(=O)C([C@@H](CC)c2cccc(NS(=O)(=O)c3cn(C)cn3)c2)=C(O)O1` (stereo in doubt; Vd) [listing 2 of 2 here], in data set [8], the pIC50 was less than 6.00. The compound further had a pKi in [7] of 10.52.

The compound `CCC[C@]1(CCc2ccccc2)CC(=O)C([C@@H](CC)c2cccc(NS(=O)(=O)c3cn(C)cn3)c2)=C(O)O1` (stereo in doubt; Vb) [listing 2 of 2 here] gave a pIC50 in data set [8] of 6.89. For the same compound, the pKi in data set [7] was 10.22.

Compound `CCC[C@]1(CCc2ccccc2)CC(=O)C([C@H](CC)c2cccc(NS(=O)(=O)c3ccc(C(F)(F)F)cn3)c2)=C(O)O1` showed a pIC50 in data set [8] of 6.85. Besides, the pKi in data set [7] was 10.74. The same compound gave an IC90 in data set [1] of 840 nM.

Consider `CCC[C@@]1(CCc2ccccc2)CC(=O)C([C@@H](CC)c2cccc(NS(=O)(=O)c3ccc(C(F)(F)F)cn3)c2)=C(O)O1` (stereo in doubt; form 2) [listing 1 of 2 here], for which it took 1800 nM to reach the 90% level in [1] (IC90).

With `CCC[C@@]1(CCc2ccccc2)CC(O)=C([C@H](CC)c2cccc(NS(=O)(=O)c3ccc(C#N)cn3)c2)C(=O)O1`, the pKi in [7] is 11.15. The same compound registered an IC90 in data set [1] of 260 nM.

Take `CCC[C@]1(CCc2ccccc2)CC(=O)C([C@@H](CC)c2cccc(NS(=O)(=O)c3cn(C)cn3)c2)=C(O)O1` (stereo in doubt; Vc) [listing 1 of 2 here]: the IC90 in data set [1] is more than 1000 nM.

`CCCC1(CCc2ccccc2)CC(=O)C(C(CC)c2cccc(NS(=O)(=O)c3ccc(C#N)cc3)c2)=C(O)O1` (configuration not stated) gave a pKi in data set [7] of 8.10. Further, in data set [1], the IC90 was 4200 nM.

Compound `CCC[C@]1(CCc2ccccc2)CC(=O)C([C@H](CC)c2cccc(NS(=O)(=O)c3ccc(C#N)cn3)c2)=C(O)O1` gave a pIC50 in data set [8] of 6.31. Besides, in data set [7], the pKi is 10.00. This compound showed an IC90 in [1] of 1000 nM.

Regarding `CCC[C@@]1(CCc2ccccc2)CC(=O)C([C@@H](CC)c2cccc(NS(=O)(=O)c3ccc(C(F)(F)F)cn3)c2)=C(O)O1` (stereo in doubt; form 1) [listing 2 of 2 here], the 90% effect level in data set [1] (IC90) was put at 3000 nM.

In [8], `CCC[C@]1(CCc2ccccc2)CC(=O)C([C@@H](CC)c2cccc(NS(=O)(=O)c3cn(C)cn3)c2)=C(O)O1` (stereo in doubt; Vc) [listing 2 of 2 here] gave a pIC50 of less than 6.00. Also, the pKi in [7] is 9.00.

In data set [8], `CCC(Cc1ccccc1)c1cc(O)c(C(CC)c2ccccc2)c(=O)o1` (configuration not stated) showed a pIC50 of 5.52.

For `CCCC1(CCc2ccccc2)C=c2oc(=O)c(C(CC)c3ccccc3)c(O)c2=CC1` (configuration not stated), the pKi in data set [7] was 7.46.

The compound `CCCC1(CCc2ccccc2)CC(=O)C(C(CC)c2cccc(NS(=O)(=O)c3ccc(F)cc3)c2)=C(O)O1` (configuration not stated) gave a pKi in [7] of 8.22. Also, the IC90 in [1] is 4300 nM.

In data set [2], `CCCC1(CCc2ccccc2)CC(=O)C(C(CC)c2cccc(NS(=O)(=O)c3cn(C)cn3)c2)=C(O)O1` (configuration not stated) had a pIC50 of 6.30 and a pKi of 9.00. This compound gave an IC90 in data set [9] of 900 nM.

In data set [8], `CCC[C@]1(CCc2ccccc2)CC(=O)C([C@@H](CC)c2cccc(NS(=O)(=O)c3cn(C)cn3)c2)=C(O)O1` (stereo in doubt; Va) [listing 1 of 2 here] showed a pIC50 of 6.24. Also, the pKi in [7] is 9.92.

In turn, `CCCC1(CCc2ccccc2)CC(=O)C(C(CC)c2cccc(NS(=O)(=O)c3ccccc3)c2)=C(O)O1` (configuration not stated) had a pKi in [7] of 7.77. In data set [1], the IC90 was 7300 nM.

`CCC[C@@]1(CCc2ccccc2)CC(=O)C([C@@H](CC)c2cccc(NS(=O)(=O)c3ccc(C(F)(F)F)cn3)c2)=C(O)O1` (stereo in doubt; form 2) [listing 2 of 2 here] gave a pKi in data set [7] of 10.49.

For `CCC[C@@]1(CCc2ccccc2)CC(=O)C([C@@H](CC)c2cccc(NS(=O)(=O)c3ccc(C#N)cn3)c2)=C(O)O1`, the pIC50 in [8] is 6.96. In addition, in data set [7], the pKi was 10.40. In addition, it took 890 nM to reach the 90% level in [1] (IC90).

`CCC[C@]1(CCc2ccccc2)CC(=O)C([C@@H](CC)c2cccc(NS(=O)(=O)c3cn(C)cn3)c2)=C(O)O1` (stereo in doubt; Va) [listing 2 of 2 here]: in [1], it took 1000 nM to reach the 90% level (IC90).
